Laboratory results reported in ChEMBL document CHEMBL1128436, “Synthesis and biological evaluation of a new series of sterols as potential hypocholesterolemic agents” (1995).
Activity calls are given as the source filed them. No cut-off for these calls is given here.

Experiments:
Mesocricetus auratus [1] = species on record: Mesocricetus auratus; test: Serum cholesterol level change relative to the control value (313(24)) in hamsters at a dose of 0.2% of diet for 1 week
Cricetinae gen. sp. [2] = test: Total serum cholesterol level with relative to the control value (313(24)) in hamsters at a dose of 0.2% of diet for 1 week; assay type: functional, Cricetulus griseus
[3] = target: Low-density lipoprotein receptor (Homo sapiens) (UniProt P01130); test: (§1) Capability of derepressing the transcription of Low density lipoprotein receptor promoter in the presence of 25-hydroxycholesterol in CHO cells measured as maximum activity at 20 ug/mL; assay type: cell-based
Outline: (§2)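 Stably transfected CHO clone S27/B30 (LDL receptor promoter fused to firefly luciferase), grown to confluence (2-3 days, 37 °C, 5% CO2). Then 24 h in serum-free assay medium (DMEM/Ham's F-12 3:1, 0.5% bovine albumin) with 25-hydroxycholesterol 0.5 μg/mL plus compound at 0.30-20 μg/mL from ethanol stock, triplicate wells. Lysate luciferase peak light per μg protein (Coomassie). EC30 = concentration giving 30% rise over control. MA = % specific induction at 20 μg/mL.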

CHO [4] = test: In vitro [1-14C]-acetate]-cholesterol biosynthesis inhibition assay (14CACBI) in CHO cells; neg = Negative :no effect on biosynthesis of cholesterol; assay type: functional, cell-based; conditions: Cricetulus griseus
Outline: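 Confluent CHO cells in replicate 100 mm dishes were held 20 h in assay medium without 25-hydroxycholesterol, with ethanol vehicle (0.5% v/v) or compound at 20 μg/mL. [1-14C]acetate was then added (final 1 μCi/mL) for 4 h more. Cells were scraped and sonicated, lipids separated, and the cholesterol band scraped and counted by scintillation.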

CHO [5] = test: Capability of derepressing the transcription of SV40 promoter in CHO cells by luciferase assay; NA= Not active within the test range 0-20 ug/mL; assay type: functional, cell-based; conditions: Cricetulus griseus
Outline: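 Counter-screen in CHO clone SV40/LN9, with luciferase driven by the SV40 promoter. Confluent monolayers were given compound at 0.30-20 μg/mL for 24 h in serum-free albumin assay medium, triplicate wells. Lysates were read for luciferase peak luminescence, normalized to lysate protein.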

[6] = target: Low-density lipoprotein receptor (Homo sapiens) (UniProt P01130); test: Capability of derepressing the transcription of human Low density lipoprotein receptor promoter in the presence of 25-hydroxycholesterol in CHO cells by luciferase assay; assay type: cell-based
Outline: as §2

Mesocricetus auratus [7] = species on record: Mesocricetus auratus; test: Serum cholesterol level change relative to the control value (425(58)) in hamsters at a dose of 0.2% of diet for 1 week
[8] = target: Low-density lipoprotein receptor (Homo sapiens) (UniProt P01130); test: as §1; assay type: functional, cell-based
Outline: as §2

Cricetinae gen. sp. [9] = test: Total serum cholesterol level with relative to the control value (425(58)) in hamsters at a dose of 0.2% of diet for 1 week; assay type: functional, Cricetulus griseus
Mesocricetus auratus [10] = species on record: Mesocricetus auratus; test: Serum cholesterol level changes with relative to the control value (333(23)) in hamsters at a dose of 0.2% of diet for 1 week
Cricetinae gen. sp. [11] = test: Total serum cholesterol level with relative to the control value (333(23)) in hamsters at a dose of 0.2% of diet for 1 week; assay type: functional, Cricetulus griseus
Cricetinae gen. sp. [12] = test: Total serum cholesterol level with relative to the control value [306(27)] in hamsters at a dose of 0.2% of diet for 1 week; assay type: functional, Cricetulus griseus
[13] = target: Low-density lipoprotein receptor (Homo sapiens) (UniProt P01130); test: Capability of derepressing the transcription of human Low density lipoprotein receptor promoter in the presence of 25-hydroxycholesterol in CHO cells by luciferase assay; NA= Not active within the test range 0-20 ug/mL; assay type: cell-based
Outline: as §2

Mesocricetus auratus [14] = species on record: Mesocricetus auratus; test: Serum cholesterol level change relative to the control value [306(27)] in hamsters at a dose of 0.2% of diet for 1 week
Mesocricetus auratus [15] = species on record: Mesocricetus auratus; test: Serum cholesterol level change relative to the control value (306(27)) in hamsters at a dose of 0.2% of diet for 1 week
Cricetinae gen. sp. [16] = test: Total serum cholesterol level with relative to the control value (306(27) in hamsters at a dose of 0.2% of diet for 1 week; assay type: functional, Cricetulus griseus
Cricetinae gen. sp. [17] = test: Serum cholesterol level change relative to the control value [320(14)] in hamsters at a dose of 0.2% of diet for 1 week; assay type: functional, Cricetulus griseus
Cricetinae gen. sp. [18] = test: Total serum cholesterol level with relative to the control value [320(14)] in hamsters at a dose of 0.2% of diet for 1 week; assay type: functional, Cricetulus griseus
Cricetinae gen. sp. [19] = test: Total serum cholesterol level with relative to the control value [383(13)] in hamsters at a dose of 0.2% of diet for 1 week; assay type: functional, Cricetulus griseus
Mesocricetus auratus [20] = species on record: Mesocricetus auratus; test: Serum cholesterol level change relative to the control value [383(13)] in hamsters at a dose of 0.2% of diet for 1 week

Sequence of Low-density lipoprotein receptor (Homo sapiens) (P01130 whole entry, the tested form may be a part): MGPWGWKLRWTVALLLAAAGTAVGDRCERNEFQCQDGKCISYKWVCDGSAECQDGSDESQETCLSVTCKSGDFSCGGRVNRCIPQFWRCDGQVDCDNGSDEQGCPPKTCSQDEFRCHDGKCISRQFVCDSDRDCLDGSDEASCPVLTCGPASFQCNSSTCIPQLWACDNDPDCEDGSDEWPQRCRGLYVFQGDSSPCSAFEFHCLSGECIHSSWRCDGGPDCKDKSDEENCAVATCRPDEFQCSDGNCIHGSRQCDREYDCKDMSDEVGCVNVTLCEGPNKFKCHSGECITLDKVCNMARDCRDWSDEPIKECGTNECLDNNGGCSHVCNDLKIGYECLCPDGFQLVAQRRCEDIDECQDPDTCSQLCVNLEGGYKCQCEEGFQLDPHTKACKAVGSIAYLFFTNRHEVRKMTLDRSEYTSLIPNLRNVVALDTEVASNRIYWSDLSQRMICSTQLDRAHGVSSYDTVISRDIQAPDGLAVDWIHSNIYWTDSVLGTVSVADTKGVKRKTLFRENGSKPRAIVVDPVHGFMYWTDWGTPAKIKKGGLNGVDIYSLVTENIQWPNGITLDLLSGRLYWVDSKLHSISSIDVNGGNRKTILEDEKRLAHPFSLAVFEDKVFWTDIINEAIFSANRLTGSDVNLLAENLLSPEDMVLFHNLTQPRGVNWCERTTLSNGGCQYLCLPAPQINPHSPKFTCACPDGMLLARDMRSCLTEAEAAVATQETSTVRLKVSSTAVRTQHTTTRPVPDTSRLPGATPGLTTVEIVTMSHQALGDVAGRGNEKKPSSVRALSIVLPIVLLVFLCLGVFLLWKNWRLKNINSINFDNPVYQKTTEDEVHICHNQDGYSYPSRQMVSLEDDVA

In the case of CC(C)CCC[C@@H](C)[C@H]1CC[C@H]2[C@@H]3CCC4[C@H](Cc5ccccc5)[C@H](O)CC[C@]4(C)[C@H]3CC[C@]12C (some centres not stated), the Relative change (Mesocricetus auratus [1]) is reported as -35%, the Total cholesterol (Cricetinae gen. sp. [2]) is reported as 202 mg/dL and the MA [3] is reported as 44%. The Activity (CHO [4]) was “Negative”, the Activity (CHO [5]) was “inactive” and the EC30 [6] was 32 µM.

In the case of Cc1ccc(C[C@H]2C3CC[C@H]4[C@@H]5CC[C@H]([C@H](C)CCCC(C)C)[C@@]5(C)CC[C@@H]4[C@@]3(C)CC[C@H]2O)cc1 (some centres not stated), the Relative change (Mesocricetus auratus [7]) is reported as -33%, the MA [8] is reported as 45% and the Activity (CHO [5]) is reported as “inactive”. For the same compound, the EC30 [6] was 35 µM and the Total cholesterol (Cricetinae gen. sp. [9]) was 283 mg/dL.

In the case of C=C(Cl)C[C@H]1C2CC[C@H]3[C@@H]4CC[C@H]([C@H](C)CCCC(C)C)[C@@]4(C)CC[C@@H]3[C@@]2(C)CC[C@H]1O (some centres not stated), the MA [3] is reported as 141%, the Relative change (Mesocricetus auratus [10]) is reported as -40% and the Activity (CHO [5]) is reported as “inactive”. The Total cholesterol (Cricetinae gen. sp. [11]) was 200 mg/dL and the EC30 [6] was 1.8 µM.

For CC(C)CCC[C@@H](C)[C@H]1CC[C@H]2[C@@H]3CCC4[C@H](Cc5ccc(O)cc5)[C@H](O)CC[C@]4(C)[C@H]3CC[C@]12C (some centres not stated), the Total cholesterol (Cricetinae gen. sp. [12]) was 261 mg/dL, the EC30 [13] was “inactive” and the Relative change (Mesocricetus auratus [14]) was -15%.

C=CC[C@H]1C2=CCC3C(CC[C@@]4(C)C3CC[C@@H]4[C@H](C)CCCC(C)C)[C@@]2(C)CC[C@H]1O (some centres not stated) was tested, and the Relative change (Mesocricetus auratus [15]) was -47%, the MA [3] was 96% and the Total cholesterol (Cricetinae gen. sp. [16]) was 163 mg/dL. For the same compound, the Activity (CHO [4]) was “Negative”, the Activity (CHO [5]) was “inactive” and the EC30 [6] was 3.5 µM.

C=CC[C@@H]1C[C@@]2(C)C(CC[C@H]3[C@@H]4CC[C@H]([C@H](C)CCCC(C)C)[C@@]4(C)CC[C@@H]32)C[C@@H]1O (some centres not stated) gave a Relative change (Mesocricetus auratus [1]) of -33%, a Total cholesterol (Cricetinae gen. sp. [2]) of 209 mg/dL and an MA [3] of 60%. The Activity (CHO [4]) was “Negative”, the Activity (CHO [5]) was “inactive” and the EC30 [6] was 41 µM.

In the case of CC(C)CCC[C@@H](C)[C@H]1CC[C@H]2[C@@H]3CCC4[C@H](Cc5ccc(OC(F)(F)F)cc5)[C@H](O)CC[C@]4(C)[C@H]3CC[C@]12C (some centres not stated), the MA [3] is reported as 71%, the Activity (CHO [5]) is reported as “inactive” and the EC30 [6] is reported as 15 µM. The Control (Cricetinae gen. sp. [17]) was -34% and the Total cholesterol (Cricetinae gen. sp. [18]) was 209 mg/dL.

For CC(C)CCC[C@@H](C)[C@H]1CC[C@H]2[C@@H]3CCC4[C@H](Cc5ccc(I)cc5)[C@H](O)CC[C@]4(C)[C@H]3CC[C@]12C (some centres not stated), the MA [3] was 80%, the Activity (CHO [4]) was “Negative” and the Total cholesterol (Cricetinae gen. sp. [19]) was 240 mg/dL. For the same compound, the Activity (CHO [5]) was “inactive”, the EC30 [6] was 2.8 µM and the Relative change (Mesocricetus auratus [20]) was -37%.
